According to ChEMBL document CHEMBL1212854, “The structure-activity relationships of A-ring-substituted aromathecin topoisomerase I inhibitors strongly support a camptothecin-like binding mode” (2010):
Active and inactive are the calls of the source. The rule behind the calls is not given here.

How the values were obtained:
[1] = system: NCI-60 human cancer cell line panel (Homo sapiens); assay: Cytotoxicity against NCI-60 human cancer cell line panel (mean) at 10 uM; details: pooled result: one value given for 8 cell lines, strains, targets or settings, read-out: GI
[2] = biological target: T1, DNA topoisomerase 1 (Homo sapiens) (UniProt P11387); assay: Inhibition of human recombinant Top1-mediated DNA cleavage at 0.1 to 100 uM after 20 mins relative to camptothecin; design: scale not given: the % may be the effect or the level left
T1 sequence (whole entry): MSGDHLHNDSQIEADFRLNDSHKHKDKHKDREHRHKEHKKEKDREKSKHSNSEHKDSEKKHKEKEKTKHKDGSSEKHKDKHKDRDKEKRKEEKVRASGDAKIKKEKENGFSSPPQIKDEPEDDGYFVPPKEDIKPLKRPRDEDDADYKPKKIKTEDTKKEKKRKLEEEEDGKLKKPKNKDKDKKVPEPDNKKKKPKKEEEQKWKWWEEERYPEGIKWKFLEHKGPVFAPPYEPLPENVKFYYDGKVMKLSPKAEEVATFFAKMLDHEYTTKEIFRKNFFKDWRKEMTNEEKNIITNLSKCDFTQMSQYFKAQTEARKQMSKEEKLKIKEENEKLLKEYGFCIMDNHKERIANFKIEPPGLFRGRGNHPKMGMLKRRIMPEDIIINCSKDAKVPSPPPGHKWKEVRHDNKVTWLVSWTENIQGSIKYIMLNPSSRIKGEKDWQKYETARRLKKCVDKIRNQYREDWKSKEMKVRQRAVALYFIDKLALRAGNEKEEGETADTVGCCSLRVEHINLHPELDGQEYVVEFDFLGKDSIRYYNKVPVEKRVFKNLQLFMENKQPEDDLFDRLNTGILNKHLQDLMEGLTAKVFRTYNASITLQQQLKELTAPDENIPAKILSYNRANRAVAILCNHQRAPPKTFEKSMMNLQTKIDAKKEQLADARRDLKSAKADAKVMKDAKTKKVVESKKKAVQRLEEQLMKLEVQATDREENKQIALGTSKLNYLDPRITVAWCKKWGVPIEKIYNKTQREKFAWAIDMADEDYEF
Outline: (§1)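 Human recombinant Top1 purified from baculovirus. Substrate is a 117-bp oligonucleotide, about 2 nM, 3′-end labelled with 32P-dGTP by Klenow fill-in. Stopped with 0.5% SDS, run on 20% denaturing PAGE and phosphorimaged. Cleavage graded 0 to +++ against 1 μM camptothecin.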

[3] = system: SF-539; assay: Cytotoxicity against human SF539 cells; type: functional
Outline: (§2)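 NCI 60-cell-line screen (eight solid-tumour subpanels plus leukemia). A one-dose pass at 10−5 M came first. Selected compounds were then run at five concentrations from 10−8 to 10−4 M. GI50 is the concentration giving 50% growth inhibition.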

[4] = system: UACC-62; assay: Cytotoxicity against human UACC62 cells; type: functional
Outline: as §2

[5] = system: SN12C; assay: Cytotoxicity against human SN12C cells; type: functional
Outline: as §2

[6] = system: DU-145; assay: Cytotoxicity against human DU145 cells; type: functional
Outline: as §2

[7] = system: MCF7; assay: Cytotoxicity against human MCF7 cells; type: functional
Outline: as §2

[8] = system: HOP-62; assay: Cytotoxicity against human HOP62 cells; type: functional
Outline: as §2

[9] = system: OVCAR-3; assay: Cytotoxicity against human OVCAR-3 cells; type: functional
Outline: as §2

[10] = system: HCT-116; assay: Cytotoxicity against human HCT116 cells; type: functional
Outline: as §2

[11] = biological target: T1, DNA topoisomerase 1 (Homo sapiens); assay: Inhibition of human recombinant Top1-mediated DNA cleavage at 1 uM after 20 mins relative to camptothecin
Outline: as §1

SMILES	inhibition of growth at 10 µM [1] [%]	Activity [2]	GI50 [3] [µM]	GI50 [4] [µM]	GI50 [5] [µM]	GI50 [6] [µM]	GI50 [7] [µM]	GI50 [8] [µM]	GI50 [9] [µM]	GI50 [10] [µM]	Activity [11]
O=c1c2ccccc2cc2n1Cc1c-2nc2cc3c(cc2c1CNCCCn1ccnc1)OCCO3	14.3	50%	–	–	–	–	–	–	–	–	–
O=c1c2ccccc2cc2n1Cc1c-2nc2cc(Cl)ccc2c1CN1CC[C@H](O)C1	< 15	20%	–	–	–	–	–	–	–	–	–
CN(C)CCCc1c2c(nc3cc4c(cc13)OCCO4)-c1cc3ccccc3c(=O)n1C2	19	75%	–	–	–	–	–	–	–	–	–
O=c1c2ccccc2cc2n1Cc1c-2nc2ccc(Cl)cc2c1CNCCCn1ccnc1	30	50%	–	–	–	–	–	–	–	–	–
Cc1cc2c(CNCCO)c3c(nc2cc1F)-c1cc2ccccc2c(=O)n1C3	> 25	50%	9.23	14.2	20.2	12.2	1.62	11.2	16.8	18.4	–
Cc1cc2c(CN3CC[C@H](O)C3)c3c(nc2cc1F)-c1cc2ccccc2c(=O)n1C3	> 25	50%	–	–	–	–	–	–	–	–	–
O=c1c2ccccc2cc2n1Cc1c-2nc2cc(Cl)ccc2c1Cn1ccnc1	< 15	0%	–	–	–	–	–	–	–	–	–
O=c1c2ccccc2cc2n1Cc1c-2nc2cc3c(cc2c1CNCCCN1CCOCC1)OCCO3	10.8	50%	–	–	–	–	–	–	–	–	–
CN1CCN(Cc2c3c(nc4cc5c(cc24)OCCO5)-c2cc4ccccc4c(=O)n2C3)CC1	23	50%	–	–	–	–	–	–	–	–	–
O=c1c2ccccc2cc2n1Cc1c-2nc2cc(Cl)ccc2c1CNCCCn1ccnc1	> 15	20%	1.86	1.91	2.09	–	1.66	2	2.04	1.82	–
COc1cc2c3c(n(CCCNCCO)c(=O)c2cc1OC)-c1cc2c(cc1C3=O)OCO2 [LMP-744]	–	–	0.04	0.03	< 0.01	< 0.01	< 0.01	0.02	0.5	0.1	Active
COc1cc2nc3c(c(CN4CC[C@H](O)C4)c2cc1OC)Cn1c-3cc2ccccc2c1=O	14.2	inactive	–	–	–	–	–	–	–	–	–
O=c1c2ccccc2cc2n1Cc1c-2nc2cc3c(cc2c1CCl)OCCO3	10.3	20%	–	–	–	–	–	–	–	–	–
CC[C@@]1(O)C(=O)OCc2c1cc1n(c2=O)Cc2cc3ccccc3nc2-1 [CAMPTOTHECIN]	–	–	0.01	0.01	0.02	0.01	0.01	0.01	–	0.03	Active
